For data set [1], the system named is Mus musculus. The experiment in a line: Antidiabetic activity in db/db C57BLKS/J-m +/+ Leprdb mouse assessed as reduction of glucose level at 25 mg/kg, po qd for 10 days measured on 11 relative to control. In kind it is functional. Further details: scale not given: the % may be the effect or the level left. An outline of the steps: (§1)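 Male db/db (C57BLKS/J-m +/+Leprdb) mice, 12−13 weeks old, seven per group, chow and water freely available; once-daily oral gavage in 0.25% methylcellulose vehicle for 11 days. Tail blood drawn just before next dose on days 0, 4, 7 and 11 for plasma glucose. Value is percent correction versus vehicle control; mean of n = 7; rosiglitazone 10 mpk positive control.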

Data set [2] concerns the target T1, Nuclear receptor subfamily 1 group I member 2 (Homo sapiens, UniProt O75469).
T1 sequence (O75469 whole entry): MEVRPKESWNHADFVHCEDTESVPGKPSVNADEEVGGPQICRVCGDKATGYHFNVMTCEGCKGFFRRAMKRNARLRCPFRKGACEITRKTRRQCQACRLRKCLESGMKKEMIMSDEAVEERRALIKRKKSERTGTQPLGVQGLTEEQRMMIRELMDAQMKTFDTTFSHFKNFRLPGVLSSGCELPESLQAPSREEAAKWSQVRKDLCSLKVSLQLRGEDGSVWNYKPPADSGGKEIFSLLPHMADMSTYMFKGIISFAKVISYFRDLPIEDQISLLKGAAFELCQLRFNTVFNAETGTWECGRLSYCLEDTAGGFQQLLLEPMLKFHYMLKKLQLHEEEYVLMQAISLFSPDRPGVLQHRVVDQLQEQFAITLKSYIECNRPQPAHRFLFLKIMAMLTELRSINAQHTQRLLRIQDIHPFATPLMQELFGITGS
Put plainly: Induction of PXR up to 10 uM.

The target in data set [3] is Cytochrome P450 2D6 (Homo sapiens, UniProt P10635). Put plainly: Inhibition of CYP2D6. In kind it is ADME.
The test system of data set [4] is Rattus norvegicus. Put plainly: Plasma clearance in rat at 0.5 mg/kg, iv and 2 mg/kg, po by LC-MS/MS analysis. The conditions noted are these: in vivo. It counts as ADME, organism-based. An outline of the steps:
(§2)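 Rat pharmacokinetics: 2 mpk oral in 5% methylcellulose, 0.5 mpk iv in ethanol/PEG400/water (1/4/5). Blood sampled at set intervals; plasma acidified with 0.5 M formate buffer pH 3.0, acetonitrile-precipitated, quantified by LC−MS−MS against spiked control-plasma calibration curves.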

Data set [5] concerns the target Cytochrome P450 2C9 (Homo sapiens, UniProt P11712). Put plainly: Inhibition of CYP2C9. In kind it is ADME.
Data set [6] is described as follows: AUC in db/db C57BLKS/J-m +/+ Leprdb mouse at 3 mg/kg, po qd for 10 days measured on day 11. In kind it is ADME, organism-based. Further details: dose 3 mg/kg, route oral. The conditions noted are these: plasma. An outline of the steps:
(§3)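 Male db/db (C57BLKS/J-m +/+Leprdb) mice aged 12−13 weeks, seven per group, gavaged once daily with compound in 0.25% methylcellulose vehicle. Total compound exposure measured at study end: plasma acidified with 0.5 M formate buffer pH 3.0, protein precipitated with acetonitrile, quantified by LC−MS−MS against calibration curves in control plasma.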

Data set [7] relates to Rattus norvegicus. The experiment in a line: Antidiabetic activity in obese insulin resistant Zucker fa/fa rat assessed as decrease in insulin level in plasma at 0.1 to 100 mg/kg qd for 7 days. In kind it is functional, organism-based. An outline of the steps: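 Obese insulin-resistant Zucker fa/fa rats (n = 8) dosed daily for 7 days with vehicle or compound. Tail-nick blood taken 1 day before dosing and 1 day after the seventh dose; plasma insulin by rat insulin RIA, free fatty acids and triglyceride by enzymatic kits per manufacturer instructions.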

Data set [8] concerns Mus musculus. The experiment in a line: Antidiabetic activity in db/db C57BLKS/J-m +/+ Leprdb mouse assessed as reduction of glucose level at 20 mg/kg, po qd for 10 days measured on 11 relative to control. Further details: scale not given: the % may be the effect or the level left. It counts as functional. The method in brief:
as §1

Data set [9] concerns Rattus norvegicus. The experiment in a line: Toxicity in obese insulin resistant Zucker fa/fa rat assessed as increase in plasma volume at >= 10 mg/kg. The conditions noted are these: in vivo, 100 mg/kg.
For data set [10], the system named is Mus musculus. The experiment in a line: Antidiabetic activity in db/db C57BLKS/J-m +/+ Leprdb mouse assessed as reduction of glucose level at 10 mg/kg, po qd for 10 days measured on 11 relative to control. In kind it is functional. Further details: scale not given: the % may be the effect or the level left. The method in brief: as §1
In data set [11] the test system is Rattus norvegicus. Put plainly: Toxicity in obese insulin resistant Zucker fa/fa rat assessed as increase in heart weight at >= 10 mg/kg. It counts as organism-based. Further details: dose 10 mg/kg. The conditions noted are these: in vivo.
The target of data set [12] is T2, Peroxisome proliferator-activated receptor alpha (Homo sapiens, UniProt Q07869).
T2 sequence (Q07869 whole entry): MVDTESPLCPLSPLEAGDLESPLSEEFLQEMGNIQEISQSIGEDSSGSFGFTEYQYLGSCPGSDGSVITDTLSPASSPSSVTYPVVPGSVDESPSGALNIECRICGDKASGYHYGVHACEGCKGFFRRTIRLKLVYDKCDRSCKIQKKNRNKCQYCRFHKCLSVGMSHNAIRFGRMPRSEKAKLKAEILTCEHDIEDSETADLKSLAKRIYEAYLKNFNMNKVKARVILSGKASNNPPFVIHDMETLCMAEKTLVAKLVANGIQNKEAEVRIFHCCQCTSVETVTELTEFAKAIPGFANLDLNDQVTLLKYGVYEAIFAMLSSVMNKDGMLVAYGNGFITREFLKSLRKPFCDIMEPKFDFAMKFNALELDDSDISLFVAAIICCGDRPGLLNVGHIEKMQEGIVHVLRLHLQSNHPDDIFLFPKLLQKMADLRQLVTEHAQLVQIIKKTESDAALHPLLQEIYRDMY
The experiment in a line: Binding affinity to human PPARalpha expressed in COS-1 by scintillation proximity assay. The method in brief: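 Scintillation proximity binding assay on PPAR receptors giving IC50; mean of three determinations.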

The test system of data set [13] is Rattus norvegicus. The experiment in a line: Antidiabetic activity in obese insulin resistant Zucker fa/fa rat assessed as decrease in insulin level in plasma administered qd for 7 days.
Data set [14] can be described thus: Oral bioavailability in rat at 2 mg/kg by LC-MS/MS analysis. In kind it is ADME, organism-based. The conditions noted are these: in vivo. An outline of the steps: as §2
Data set [15] concerns Mus musculus. The experiment in a line: Antidiabetic activity in db/db C57BLKS/J-m +/+ Leprdb mouse assessed as reduction of glucose level at 30 mg/kg, po qd for 10 days measured on 11 relative to control. Further details: scale not given: the % may be the effect or the level left. It counts as functional. The method in brief: as §1
The nature of data set [16]: AUC in db/db C57BLKS/J-m +/+ Leprdb mouse at 10 mg/kg, po qd for 10 days measured on day 11. It counts as ADME, organism-based. Further details: dose 10 mg/kg, route oral. The conditions noted are these: plasma. An outline of the steps:
as §3

Calls of active or inactive are those of the source. The calls are words filed in the database; no cut-off is given here.

Sequence of Cytochrome P450 2D6 (P10635 whole entry): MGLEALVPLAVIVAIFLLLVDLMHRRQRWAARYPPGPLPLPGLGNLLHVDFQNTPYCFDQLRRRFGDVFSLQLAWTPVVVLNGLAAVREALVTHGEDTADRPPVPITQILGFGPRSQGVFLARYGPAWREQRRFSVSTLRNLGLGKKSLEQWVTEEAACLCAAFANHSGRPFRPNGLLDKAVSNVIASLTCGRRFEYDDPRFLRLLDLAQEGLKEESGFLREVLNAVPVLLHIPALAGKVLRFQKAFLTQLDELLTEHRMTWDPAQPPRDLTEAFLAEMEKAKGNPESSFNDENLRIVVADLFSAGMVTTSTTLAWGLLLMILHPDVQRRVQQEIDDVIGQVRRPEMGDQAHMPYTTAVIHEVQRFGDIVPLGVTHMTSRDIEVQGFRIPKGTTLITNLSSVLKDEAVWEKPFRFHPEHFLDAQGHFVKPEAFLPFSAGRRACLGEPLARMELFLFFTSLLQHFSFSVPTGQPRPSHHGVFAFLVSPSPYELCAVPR
Sequence of Cytochrome P450 2C9 (P11712 whole entry): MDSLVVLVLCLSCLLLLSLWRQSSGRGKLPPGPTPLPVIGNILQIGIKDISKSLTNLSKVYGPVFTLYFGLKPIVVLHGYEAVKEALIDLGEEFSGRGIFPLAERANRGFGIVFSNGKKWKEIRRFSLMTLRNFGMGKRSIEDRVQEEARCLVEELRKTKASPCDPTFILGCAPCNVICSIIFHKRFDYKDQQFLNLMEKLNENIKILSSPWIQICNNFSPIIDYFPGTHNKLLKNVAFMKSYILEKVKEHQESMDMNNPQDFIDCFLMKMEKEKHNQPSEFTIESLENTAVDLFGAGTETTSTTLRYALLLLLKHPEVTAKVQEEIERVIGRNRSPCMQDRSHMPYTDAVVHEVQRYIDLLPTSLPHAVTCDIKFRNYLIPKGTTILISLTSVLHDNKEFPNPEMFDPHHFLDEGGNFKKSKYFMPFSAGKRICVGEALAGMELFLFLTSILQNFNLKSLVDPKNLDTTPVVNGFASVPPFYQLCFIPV

For `COc1ccc2c(-n3c(=O)n(Cc4cccc([C@@]5(C)OC(=O)NC5=O)c4)c4ccccc43)noc2c1`, the Activity in data set [1] is given as 84%; in data set [2], “Not Active”; in [8], 77%; in data set [9], “Toxic”; in data set [10], 74%; in [11], “Non-toxic”. The Activity in data set [15] is listed as 87%. Besides, the figures for the IC50 in data set [3], in [5] and in data set [12] were 91 µM, 2 µM and over 50 µM, respectively. Besides, the clearance in data set [4] is 5.5 mL/min/kg. Also, the figures for the AUC at 240 h in data set [6] and in data set [16] were 70 µM·h and 129 µM·h, respectively. Further, the result in data set [7] was Active. For the same compound, the ED50 in data set [13] was found to be 281 µM·h. The bioavailability (usually the share of a dose that reaches the circulation, judged against a reference dose that is usually intravenous) in [14] amounted to 87%.

Values taken from ChEMBL document CHEMBL1944523, “Benzimidazolones: a new class of selective peroxisome proliferator-activated receptor γ (PPARγ) modulators” (J Med Chem, 2011).
